ChEMBL document CHEMBL1130049, “Synthesis and oral efficacy of a 4-(butylethylamino)pyrrolo[2,3-d]pyrimidine: a centrally active corticotropin-releasing factor1 receptor antagonist” (J Med Chem, 1997)

What was measured:
[1] = Oral bioavailability in rat; assay type: ADME, organism-based; conditions: in vivo, read-out: Bioavailabiility
Procedure, shortened: (§1)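 Male Sprague-Dawley rats (300–350 g) had jugular cannulae placed under pentobarbital the day before dosing. Groups of n = 4 got 5 mg/kg iv bolus (DMSO/emulphor/saline 5:5:90) or 10 mg/kg po (DMSO/emulphor/water 5:5:90). Serial plasma was taken to 24 h (iv) or 8 h (po) and assayed by HPLC-UV at 300 nm. AUC was by linear trapezoid, CL = dose/AUC, Vdss = CL×MRT, and F from dose-normalised po/iv AUC.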

[2] = Maximal plasma concentration in rat; assay type: ADME, organism-based; procedure, shortened: as §1
[3] = target: T1, Corticotropin-releasing factor receptor 1 (Rattus norvegicus, UniProt P35353); test: Inhibition of binding of 70 pM [125I]-Try0-o-Corticotropin-releasing Factor (CFR) to Corticotropin releasing hormone receptor 1 in Rat brain membrane; assay type: cell membranes
T1 sequence (P35353 whole entry): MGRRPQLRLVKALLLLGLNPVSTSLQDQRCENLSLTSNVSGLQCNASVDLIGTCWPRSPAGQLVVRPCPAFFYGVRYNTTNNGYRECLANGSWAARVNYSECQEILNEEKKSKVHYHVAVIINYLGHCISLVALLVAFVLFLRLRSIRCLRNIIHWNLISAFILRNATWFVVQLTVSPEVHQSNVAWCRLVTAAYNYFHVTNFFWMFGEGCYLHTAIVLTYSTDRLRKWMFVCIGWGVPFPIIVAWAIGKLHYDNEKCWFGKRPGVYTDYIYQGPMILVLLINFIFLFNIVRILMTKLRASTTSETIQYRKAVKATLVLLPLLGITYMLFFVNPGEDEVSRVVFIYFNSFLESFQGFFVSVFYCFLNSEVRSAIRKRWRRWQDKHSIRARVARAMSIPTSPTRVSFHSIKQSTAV

Rattus norvegicus [4] = organism: Rattus norvegicus; test: Volume of distribution in steady state in rat; assay type: ADME, organism-based; conditions: in vivo; procedure, shortened: as §1
Rattus norvegicus [5] = organism: Rattus norvegicus; test: Half life in rat; assay type: ADME, organism-based; conditions: in vivo; procedure, shortened: as §1
[6] = Plasma clearance in rat; assay type: ADME, organism-based; procedure, shortened: as §1
[7] = target: Corticotropin-releasing factor receptor 2 (Rattus norvegicus, UniProt P47866); test: Inhibition of binding of [125I]-Tyr0-sauvagine to Corticotropin releasing hormone receptor 2 (CRF2)
Sequence of Corticotropin-releasing factor receptor 2 (P47866 whole entry): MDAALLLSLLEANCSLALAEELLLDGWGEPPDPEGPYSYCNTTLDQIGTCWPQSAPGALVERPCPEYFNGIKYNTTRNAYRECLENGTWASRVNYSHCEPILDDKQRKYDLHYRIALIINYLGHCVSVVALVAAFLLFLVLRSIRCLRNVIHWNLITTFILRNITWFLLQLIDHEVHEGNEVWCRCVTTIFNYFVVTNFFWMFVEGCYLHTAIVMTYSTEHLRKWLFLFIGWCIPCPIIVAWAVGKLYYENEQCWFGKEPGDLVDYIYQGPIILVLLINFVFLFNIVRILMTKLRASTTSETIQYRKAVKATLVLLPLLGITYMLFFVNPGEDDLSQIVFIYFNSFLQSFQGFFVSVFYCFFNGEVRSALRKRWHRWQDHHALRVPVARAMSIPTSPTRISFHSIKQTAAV

With `CCCCN(CC)c1nc(C)nc2c1c(C)cn2-c1c(C)cc(C)cc1C` [CP-154526] the bioavailability [1] was 37%, the Cmax [2] was 367 ng/mL and the IC50 [3] was 5.5 nM. For the same molecule, the Vdss (Rattus norvegicus [4]) was 6.7 L/kg, the T1/2 (Rattus norvegicus [5]) was 1.5 h and the clearance [6] was 82 mL/min/kg. For the same molecule, the Ki [7] was > 10000 nM.
